Measured values taken from PMC8293762 (Slas Discovery, 2021).

What was measured:
HCN4 [1] = molecular target: T1, HCN4 (Homo sapiens, UniProt Q9Y3Q4); format: cell-based; details: six repetitive hyperpolarization pulses, Fig. 2A,B
T1 sequence (Q9Y3Q4 1-1203): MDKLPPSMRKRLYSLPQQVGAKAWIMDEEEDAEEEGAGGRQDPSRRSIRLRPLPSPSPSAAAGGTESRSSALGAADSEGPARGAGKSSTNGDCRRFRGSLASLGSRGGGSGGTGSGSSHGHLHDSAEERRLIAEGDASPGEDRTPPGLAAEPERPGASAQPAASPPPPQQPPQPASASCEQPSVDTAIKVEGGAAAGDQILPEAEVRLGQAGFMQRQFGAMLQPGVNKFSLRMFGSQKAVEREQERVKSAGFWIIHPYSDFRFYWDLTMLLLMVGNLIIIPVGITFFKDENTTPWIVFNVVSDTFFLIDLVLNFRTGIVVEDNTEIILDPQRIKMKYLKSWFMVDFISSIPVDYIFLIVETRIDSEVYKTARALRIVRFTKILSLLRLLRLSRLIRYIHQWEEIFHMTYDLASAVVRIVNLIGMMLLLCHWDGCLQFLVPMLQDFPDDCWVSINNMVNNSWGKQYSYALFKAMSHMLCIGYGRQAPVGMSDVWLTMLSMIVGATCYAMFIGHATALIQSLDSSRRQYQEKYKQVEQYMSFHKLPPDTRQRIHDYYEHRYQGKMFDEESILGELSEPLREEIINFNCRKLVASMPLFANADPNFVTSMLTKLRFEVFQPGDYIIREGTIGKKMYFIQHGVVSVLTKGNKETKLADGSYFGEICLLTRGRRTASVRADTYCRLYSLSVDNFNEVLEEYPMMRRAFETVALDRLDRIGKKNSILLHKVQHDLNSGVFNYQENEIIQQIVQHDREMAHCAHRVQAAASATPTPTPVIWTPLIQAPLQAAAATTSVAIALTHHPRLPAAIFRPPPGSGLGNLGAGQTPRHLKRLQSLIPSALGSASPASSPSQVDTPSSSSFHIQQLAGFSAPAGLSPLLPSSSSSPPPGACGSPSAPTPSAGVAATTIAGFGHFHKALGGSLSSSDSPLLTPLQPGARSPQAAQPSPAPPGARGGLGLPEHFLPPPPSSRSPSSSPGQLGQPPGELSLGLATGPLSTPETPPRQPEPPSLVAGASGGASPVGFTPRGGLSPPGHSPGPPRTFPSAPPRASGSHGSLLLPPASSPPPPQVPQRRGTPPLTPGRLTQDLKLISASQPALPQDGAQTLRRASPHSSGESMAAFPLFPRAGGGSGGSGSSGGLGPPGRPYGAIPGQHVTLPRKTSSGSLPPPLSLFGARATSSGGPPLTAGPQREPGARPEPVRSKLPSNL

[2] = tested on: isolated rat right atrium; test: Heart rate in isolated rat right atrium in vitro; details: data not shown
HCN4 [3] = molecular target: T1, HCN4; test: Random screening of ~16,000 compounds for HCN4 blockade, IonWorks; format: cell-based; details: six-pulse protocol; blockade traces, Fig. 3C
Outline: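 Human HCN4 (Thr110Ser) stably expressed in CHO-K1 cells, grown at 37 °C, then held at 30 °C for 2−8 days before recording. Perforated-patch (amphotericin B) IonWorks recording, SH mode then PPC mode. Held at −30 mV with a +10 mV leak prepulse, then six hyperpolarizing pulses. Test compound at 30 μM, DMSO 0.3% per well. Current at end of last pulse read before and 5−10 min after addition; percent inhibition from post/pre ratio.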

Compound | Use dependence of HCN4 blockade according to pulse number (HCN4 [1]) | Effect on heart rate in isolated rat right atrium [2] | Use dependence of HCN4 blockade over six pulses (HCN4 [3])
COc1cc2c(cc1OC)CC(=O)N(CCCN(C)C[C@H]1Cc3cc(OC)c(OC)cc31)CC2 [Ivabradine] | use-dependent blockade |  | 
FC(F)(F)c1cccc(-c2ccc3c(c2)CNCC3)c1 [T-524, 7-[3-(trifluoromethyl)phenyl]-1,2,3,4-tetrahydroisoquinoline] |  | reduced heart rate | almost the same blockade or even a decreasing blockade over six pulses
ZD7288 [reference compound] |  |  | almost the same blockade or even a decreasing blockade over six pulses
COc1cc(Cl)c(S(=O)(=O)N[C@@H](C)C(=O)N2CCC(N3CCCCC3)CC2)cc1Cl [T-478, N-[(2S)-1-([1,4′-bipiperidin]-1′-yl)-1-oxopropan-2-yl]-2,5-dichloro-4-methoxybenzene-1-sulfonamide] |  | reduced heart rate | use-dependent blockade
O=C(c1ccc(-n2cccn2)nc1)N1CCN2C(=O)OC(c3ccccc3)(c3ccccc3)[C@H]2C1 [T-788, (8aR)-1,1-diphenyl-7-[6-(1H-pyrazol-1-yl)pyridine-3-carbonyl]hexahydro-3H-[1,3]oxazolo[3,4-a]pyrazin-3-one] |  | reduced heart rate | almost the same blockade or even a decreasing blockade over six pulses
